Assay results of several laboratories.
Lines come from different studies, so protocols differ. Converted amounts (≈) assume the structure as drawn.
Organism: Nakaseomyces glabratus
Effect on: microbial growth
Strain: ATCC90030

Compound	test	conditions	IC50 [µg/mL]
COc1cc(NC(C)CCCN)c2nc(C(C)(C)C)ccc2c1Oc1ccc(Cl)c(Cl)c1 (stereo not shown)			19.4 (≈ 40.7 µM)
C#CCCCCCCCCCCCC(O)CC(O)CO (stereo not shown)	broth dilution		> 200
O=C(O)c1nc2ccccc2c(=O)n1Cc1cn(-c2ccccc2Cl)nn1	broth dilution	24 h	266 (≈ 698 µM)
C[C@@H]1[C@H](O)[C@@H](C)/C=C/C=C/C=C/C=C/C=C/C=C/C=C/[C@H](O[C@@H]2O[C@H](C)[C@@H](O)[C@H](N)[C@@H]2O)C[C@@H]2O[C@](O)(C[C@@H](O)C[C@@H](O)[C@H](O)CC[C@@H](O)C[C@@H](O)CC(=O)O[C@H]1C)C[C@H](O)[C@H]2C(=O)O			0.14 (≈ 0.152 µM)
C[C@@H]1[C@H](O)[C@@H](C)/C=C/C=C/C=C/C=C/C=C/C=C/C=C/[C@H](O[C@@H]2O[C@H](C)[C@@H](O)[C@H](N)[C@@H]2O)C[C@@H]2O[C@](O)(C[C@@H](O)C[C@@H](O)[C@H](O)CC[C@@H](O)C[C@@H](O)CC(=O)O[C@H]1C)C[C@H](O)[C@H]2C(=O)O	broth dilution		0.39 (≈ 0.422 µM)
O=C(O)c1ccc(-n2cc(Cn3c(C(=O)O)nc4ccccc4c3=O)nn2)cc1	broth dilution	24 h	522 (≈ 1330 µM)
CCCCCOc1c(OC)cc(NC(C)CCCNC(=O)C(N)Cc2cc3ccccc3[nH]2)c2nc(C(C)(C)C)ccc12 (stereo not shown)			9.72 (≈ 16.5 µM)
CCCCCCCCCCCCCC(O)CC(O)CO (stereo not shown)	broth dilution		> 200
CCOC(=O)c1nc2ccccc2c(=O)n1Cc1cn(-c2cccc(C)c2)nn1	broth dilution	24 h	395 (≈ 1010 µM)
CCCCCOc1c(OC)cc(NC(C)CCCNC(=O)C(N)C(C)CC)c2nc(C(C)(C)C)ccc12 (stereo not shown)			15.2 (≈ 29.6 µM)
